The source of these data is ChEMBL document CHEMBL3351276, “Structural basis for rational design of inhibitors targeting Trypanosoma cruzi sterol 14α-demethylase: two regions of the enzyme molecule potentiate its inhibition” (J Med Chem, 2014).

The target in assay [1] is Sterol 14-alpha demethylase (Trypanosoma cruzi (strain CL Brener)) (UniProt Q7Z1V1). Put plainly: Binding affinity to Trypanosoma cruzi CYP51 by spectral ligand binding assay. The gist of the method:
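Full-length Tulahuen T. cruzi CYP51 at ~1 μM in 20 mM K-phosphate pH 7.4, 200 mM NaCl, 0.1 mM EDTA, 25 °C, 5 cm path. Ligand is titrated 0.2–2.0 μM in 0.2 μM steps, with DMSO matched in the reference cuvette. The Soret red-shift difference spectra (peak-to-trough ΔA) are fit to a quadratic tight-binding equation, giving Ks and ΔAmax/Ks.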

Assay [2] shares this target. Put plainly: Inhibition of Trypanosoma cruzi CYP51 assessed as substrate conversion level using [3H]eburicol substrate at inhibitor/enzyme molar ratio of 2 after 1 hr by HPLC method. Set-up: scale not given: the % may be the effect or the level left. The gist of the method: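 Reconstituted full-length CYP51 (1 μM) with 2 μM CPR, 100 μM dilauroylphosphatidylcholine, and an isocitrate dehydrogenase/isocitrate system in 20 mM MOPS pH 7.4, 50 mM KCl, 5 mM MgCl₂, 10% glycerol. [³H]eburicol is final 50 μM; enzyme/substrate/inhibitor ratio is 1:50:2. After 5 min preincubation at 37 °C, 100 μM NADPH starts the 1 h reaction. Sterols are ethyl acetate-extracted and resolved by reverse-phase HPLC with radiodetection.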

In assay [3] the test system is Trypanosoma cruzi. Put plainly: Antitrypanosomal activity against Trypanosoma cruzi Tulahuen trypomastigotes expressing green florescent protein infected in cardiomyocytes assessed as inhibition of parasite growth after 72 hrs by fluorescence microscopy. The class given is functional, organism-based. The procedure, abridged: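 GFP-expressing T. cruzi Tulahuen 20A-clone trypomastigotes infect cardiomyocyte monolayers at 10 parasites per cell in DMEM + 10% FBS; unbound parasites are washed off. At 24 h, inhibitors (1–25 nM, in DMSO/phenol-red-free DMEM) are added and cultured 48 h, in triplicate. At 72 h, infection is read as fluorescence (RFU), or cells are fixed in paraformaldehyde and stained with DAPI/phalloidin for microscopy. Posaconazole is the control.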

For assay [4], the system named is Trypanosoma cruzi. Put plainly: Antitrypanosomal activity against Trypanosoma cruzi Tulahuen trypomastigotes expressing green florescent protein infected in cardiomyocytes assessed as inhibition of parasite growth at 10 nM after 72 hrs by fluorescence microscopy. Type of assay: functional.

Sterol 14-alpha demethylase (Trypanosoma cruzi (strain CL Brener)), sequence (Q7Z1V1 whole entry, looked up): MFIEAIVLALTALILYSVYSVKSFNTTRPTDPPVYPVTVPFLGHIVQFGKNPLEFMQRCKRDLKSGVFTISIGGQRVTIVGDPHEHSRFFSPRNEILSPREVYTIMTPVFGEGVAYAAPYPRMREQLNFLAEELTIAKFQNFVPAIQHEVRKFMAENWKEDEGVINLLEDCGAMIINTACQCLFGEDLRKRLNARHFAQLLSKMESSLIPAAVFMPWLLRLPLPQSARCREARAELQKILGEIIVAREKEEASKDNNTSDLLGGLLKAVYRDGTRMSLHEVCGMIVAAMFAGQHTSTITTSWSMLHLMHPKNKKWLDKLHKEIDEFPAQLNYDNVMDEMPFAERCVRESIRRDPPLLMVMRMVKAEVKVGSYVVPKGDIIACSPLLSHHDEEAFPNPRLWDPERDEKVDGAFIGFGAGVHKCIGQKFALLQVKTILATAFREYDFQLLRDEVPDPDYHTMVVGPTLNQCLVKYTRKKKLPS

Consider `O=C(NCCCn1ccnc1)O[C@H](Cn1ccnc1)c1ccc(F)cc1`, for which, in assay [1], the Ks stood at 0.6 µM. Further, the Activity in assay [2] turned out to be 93.9%.
Molecule `O=C(Nc1ccc(Sc2ccc([N+](=O)[O-])cc2)cc1)O[C@H](Cn1ccnc1)c1ccc(Cl)cc1` yielded a Ks in assay [1] of 0.162 µM. Further, the Activity in assay [2] came out at 12.5%. Also, in assay [3], the EC50 was found to be 1.5 nM. The inhibition at 0.01 µM in assay [4] was 70%.
`CC(C)c1ccc(NC(=O)O[C@H](Cn2ccnc2)c2ccc(Cl)cc2)cc1`: the Activity in assay [2] amounted to 1.9%. The EC50 in assay [3] amounted to 1 nM. Also, the inhibition at 0.01 µM in assay [4] amounted to 74.5%.
The corresponding values for `O=C(Nc1ccc(N2CCN(c3ccc(Cl)c(Cl)c3)CC2)cc1)O[C@@H](Cn1ccnc1)c1ccc(Cl)cc1Cl` are 0.8%, 1.2 nM and 83%.
On to `CC[C@@H]([C@H](C)O)n1ncn(-c2ccc(N3CCN(c4ccc(OC[C@@H]5CO[C@@](Cn6cncn6)(c6ccc(F)cc6F)C5)cc4)CC3)cc2)c1=O` [POSACONAZOLE], for which the EC50 in assay [3] was 5 nM. Besides, the inhibition at 0.01 µM in assay [4] was 64%.
Consider `CC(C)c1ccc(NC(=O)O[C@@H](Cn2ccnc2)c2ccc(Cl)cc2)cc1`, for which the Activity in assay [2] was 90%. For the same molecule, the EC50 in assay [3] was found to be 22 nM. In addition, in assay [4], the inhibition at 0.01 µM stood at 30.5%.
Regarding `O=C(O[C@H](Cn1ccnc1)c1ccccc1)c1ccc(-c2ccccc2)cc1`, in assay [1], the Ks is 0.046 µM. In addition, the Activity in assay [2] stood at 0.7%. The EC50 in assay [3] amounted to 1.2 nM. Moreover, the inhibition at 0.01 µM in assay [4] was 76.3%.
`O=C(NCCCn1ccnc1)O[C@@H](Cn1ccnc1)c1ccc(F)cc1` had a Ks in assay [1] of 0.087 µM. In addition, in assay [2], the Activity turned out to be 89.2%.
As for `CC(C)c1ccc(NC(=O)O[C@@H](Cn2ccnc2)c2ccc(F)cc2)cc1`, in assay [1], the Ks was 0.083 µM. In addition, in assay [2], the Activity was determined as 86.5%. The EC50 in assay [3] was 20 nM. In addition, the inhibition at 0.01 µM in assay [4] came to 32.1%.
The corresponding values for `CC(C)c1ccc(NC(=O)O[C@H](Cn2ccnc2)c2ccc(F)cc2)cc1` are 0.032 µM, 8.5%, 5.5 nM and 69.3%.
The corresponding values for `O=C(O[C@@H](Cn1ccnc1)c1ccccc1)c1ccc(-c2ccccc2)cc1` are 0.087 µM, 79.5%, 15 nM and 29.5%.
On to `O=C(Nc1ccc(Sc2ccc([N+](=O)[O-])cc2)cc1)O[C@@H](Cn1ccnc1)c1ccc(Cl)cc1`, for which the Ks in assay [1] was 0.715 µM. Further, the Activity in assay [2] came to 52.5%. Besides, in assay [3], the EC50 amounted to 2.5 nM. Moreover, the inhibition at 0.01 µM in assay [4] was 62.5%.
On to `O=C(Nc1ccc(N2CCN(c3ccc(Cl)c(Cl)c3)CC2)cc1)O[C@H](Cn1ccnc1)c1ccc(Cl)cc1Cl`, for which, in assay [2], the Activity was 3.8%. In addition, the EC50 in assay [3] was determined as 1.3 nM. Further, the inhibition at 0.01 µM in assay [4] was determined as 73.5%.
